# Most compounds without a hit are left out; they make up all but 2% or so of the library.
# TROY signal inh: inhibitors of TROY-dependent NF-kB signaling. Q293 LMP1-TROYcd NF-kB luciferase reporter, 4 h. inhibition, % at 10 µM. 0.98% of 360,000 active. AID 1347056;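 active means compounds whose plate-normalised and pattern-corrected inhibition of the luciferase reporter signal at the single screening dose is 50% or more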
# NR2E3 ag-1: NR2E3 (human) agonism; Q9Y5X4; GST-NR2E3/biotin-RetCOR TR-FRET, 1536-well; inhibition of corepressor binding, % at 4.78 µM; 0.12% of 320,000 active;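 active means percent inhibition above the cutoff of mean plus 3 SD of all tested compounds, set per screening campaign, cut at about 20% in these data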;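 further: 0% = DMSO wells and 100% = biotin wells as full block of FRET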
# Target sequence (Q9Y5X4 whole entry, looked up): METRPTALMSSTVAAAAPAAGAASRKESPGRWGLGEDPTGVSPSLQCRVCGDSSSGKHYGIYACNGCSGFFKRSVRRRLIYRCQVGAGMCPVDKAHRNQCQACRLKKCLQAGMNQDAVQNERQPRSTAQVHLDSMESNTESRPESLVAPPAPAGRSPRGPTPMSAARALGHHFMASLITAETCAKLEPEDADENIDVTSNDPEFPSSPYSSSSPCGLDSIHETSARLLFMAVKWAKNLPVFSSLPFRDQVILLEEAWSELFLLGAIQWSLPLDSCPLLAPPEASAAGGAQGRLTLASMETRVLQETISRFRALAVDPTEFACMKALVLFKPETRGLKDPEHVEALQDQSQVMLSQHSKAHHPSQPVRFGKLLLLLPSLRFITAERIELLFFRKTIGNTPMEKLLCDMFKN
#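 system = GST-tagged NR2E3 plus biotinylated RetCOR corepressor | input = 1.35 nM GST-NR2E3 | also added = 7 nM biotin-RetCOR | schedule = 5 h incubation at 4 °C | measured by = TR-FRET with europium anti-GST and streptavidin-D2, 340 nm excitation | read-out = percent loss of FRET ratio relative to control wells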
# EBV LMP1 NFkB: reduces LMP1-driven NF-kappaB luciferase signal. LMP1-induced NF-kappaB luciferase reporter cells, luminescence. inhibition, % at 12.5 µM. 0.69% of 350,000 active. AID 504558; in the data active means inhibition above about 41%; inconclusive means no clear call, values can overlap the other calls;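 further: 0% = neutral control wells and 100% = reference inhibitor control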
# NR2E3 ag-2: human photoreceptor-specific nuclear receptor agonism | Q9Y5X4 | CHO-S Gal4-NCOR/VP16-NR2E3 two-hybrid, luciferase | inhibition of corepressor binding, % at 3.98 µM | 0.35% of 360,000 active;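 active means inhibition above the mean of all tested compounds plus 3 SD, cut at about 70% in these data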;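 further: 0% = DMSO with NR2E3 transfected cells and 100% = cells lacking NR2E3 construct; higher means lower luciferase signal from less NR2E3 corepressor binding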
# HIF activator: HIF pathway transcriptional activation. U2OS HRE-luciferase reporter, luminescence; normalized: DMSO 0%, desferrioxamine 100%. activation, % at 7.5 µM (by protocol). 0.32% of 300,000 active. AID 1910;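 active means mean activation of at least 10% of the iron chelator positive control signal, with at least half of replicates also reaching 10%; inconclusive means mean and replicate majority disagree about reaching 10%; inactive means mean and most replicates under 10%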
# * hit, by the source's call; ? = inconclusive; / = no result given.
SMILES,TROY signal inh,NR2E3 ag-1,EBV LMP1 NFkB,NR2E3 ag-2,HIF activator
Nc1ccccc1SC1CC(=O)N(c2ccccc2Cl)C1=O (configuration not stated),-1.1,4.3,46.8*,-24.0,0.4
O=c1c([N+](=O)[O-])cn(Cc2ccccc2)c(=O)n1Cc1ccccc1,-16.2,/,67.5*,-38.1,/
O=C(CSCc1cccc(CSCC(=O)Nc2ccccc2)n1)Nc1ccccc1,-29.9,-0.3,3.9,-10.7,0.1
COC(=O)CCCC1=CC2=CC(=O)C(C)(OC(=O)c3cccs3)C(=O)C2=CN1Cc1ccc2c(c1)OCO2 (configuration not stated),9.9,1.6,11.3,-4.2,18.7*
Cc1csc(-c2cc(C(=O)NCc3cc(C(F)(F)F)cc(C(F)(F)F)c3)n[nH]2)c1,52.4*,/,/,-17.6,/
O=C(CSc1ncnc2ccccc12)c1ccc2c(c1)OCCO2,54.3*,2.3,-12.4,-114.9,5.3
CCCCN1C2CCCC1CC(NC(=O)C1CCCCC1)C2 (configuration not stated),-4.0,1.9,51.4*,-11.6,0.0
COc1ccc(C(=O)c2c(C(F)(F)F)oc3c2C(=O)c2ccccc2C3=O)cc1,34.9,0.1,84.9*,92.7*,-3.1
CCOC(=O)C1CCCN(S(=O)(=O)c2nc3nc(C)cc(C)n3n2)C1 (configuration not stated),-13.4,/,/,-12.2,/
CCOc1cc(/C=N/NC(=O)c2cccnc2)ccc1OCc1ccc(C(=O)OC)o1,3.3,-1.2,-8.2,-14.0,13.6*
CCOc1ccc(NC(=O)CN(C)C(=O)CCCOc2ccc(Cl)c(C)c2)cc1OCC,-19.4,-1.5,5.6,-4.6,0.3
CC(C)Oc1ccccc1/C=N/Nc1ccccc1[N+](=O)[O-],82.3*,1.3,-15.0,-23.1,0.4
O=C(NC1C(=O)NNC1c1ccccc1)c1ccccc1 (configuration not stated),-52.1,-2.6,44.2*,-87.0,2.5
COc1ccc(N=C2NN=C(c3ccc4c(c3)OCCO4)CS2)cc1,7.4,2.4,-28.6,-39.3,0.2
O=C(CC1Sc2ccccc2NC1=O)NNc1cc(Cl)ccc1Cl (configuration not stated),5.9,/,-3.9,-10.8,/
CN(CCNC(=O)C1CCN(S(=O)(=O)N2CCOCC2)CC1)CCc1ccccc1,-12.8,0.2,41.5*,-4.6,-0.3
CC(C)(C)C1CCc2c(sc(NC(=O)C3CC=CCC3C(=O)O)c2C#N)C1 (configuration not stated),55.9*,1.3,-5.2,23.0,0.1
O=C(Nc1ncccc1O)c1ccc(NS(=O)(=O)c2ccc3[nH]c(=O)[nH]c3c2)cc1,16.3,/,15.0,-3.7,/
CCN(C(=O)CSc1nnc(Nc2cccc(C)c2C)s1)C1CCS(=O)(=O)C1 (configuration not stated),4.0,0.0,47.5*,9.2,-0.5
COc1cc(OC)cc(C(=O)Nc2ccccc2C(=O)NC2CC2)c1,28.7,1.5,-10.9,-8.1,/
CS(=O)(=O)c1ncc(Cl)c(C(=O)Nc2ccc(OC(F)F)cc2)n1,56.6*,4.1,?,9.8,-1.8
Cc1noc(C)c1-c1ccc(C(=O)Nc2cccc(C(F)(F)F)c2)c2occc12,-15.7,/,/,-21.5,/
CCc1nc2ccccc2c(C(=O)OCC(=O)Nc2cccc(S(=O)(=O)N3CCOCC3)c2)c1C,68.1*,1.9,29.9,-17.4,0.4
O=C(N/N=C/c1cc([N+](=O)[O-])ccc1O)C12CC3CC(CC(C3)C1)C2,-15.0,0.0,10.4,-23.1,3.5
Cc1ccc(-c2cnc3n2CCCCC3)cc1,-12.8,4.0,10.1,-10.1,0.8
SMILES,TROY signal inh,NR2E3 ag-1,EBV LMP1 NFkB,NR2E3 ag-2,HIF activator
CCn1c(SCC(=O)NCc2ccco2)nnc1-c1c[nH]c2ccccc12,32.7,2.6,10.1,-5.7,-0.4
CCN(C(=O)COC(=O)c1cccc(S(=O)(=O)NCc2ccccc2)c1)c1ccccc1,-6.7,/,0.7,7.4,/
Brc1cccc(-c2cnco2)c1,0.7,-3.0,56.2*,-24.5,-0.8
CCOC(=O)C(C)Sc1nnc(-c2c[nH]c3ccccc23)n1C (configuration not stated),-17.8,3.1,2.1,-30.0,0.0
Cc1occc1C(=O)Nc1sc2c(c1C(N)=O)CCC(C(C)(C)C)C2 (configuration not stated),-12.8,1.5,-0.6,-2.4,1.2
CN(C(=O)CCNC(=O)Cn1cnc2ccccc2c1=O)c1ccccc1F,10.7,3.9,3.3,-10.3,-0.3
Cc1ccc(C2(c3ccccc3)NC(=O)N(CC(=O)NCc3ccccc3)C2=O)cc1C (configuration not stated),0.3,1.3,70.4*,21.1,/
COc1ccc(Nc2cccc3ccccc23)cc1,81.6*,3.3,-28.7,-43.1,1.1
COc1cc(NC(=O)CN2C(=O)CSc3ccc(S(=O)(=O)N4CCCC4)cc32)cc(OC)c1,-5.0,1.9,-3.8,-1.9,-0.1
C#CCOCCOCCOCCNc1nc(N2CCN(C(=O)CCCCCCCCCCNC(=O)[C@H](CCCCN)n3cc(C[C@@H](C)CC)nn3)CC2)nc(N2CCN(C(=O)CCCCCCCCCCNC(=O)[C@H](CCCCN)n3cc(C[C@@H](C)CC)nn3)CC2)n1,65.1*,-1.5,16.0,9.3,-7.5
Cc1ccc2cc3c(N)c(C(=O)N4CCOCC4)sc3nc2c1,-13.1,-4.0,-5.6,-16.3,-22.4
Cn1nc(-c2ccc(N3CCOCC3)c(NS(=O)(=O)c3ccccc3)c2)c2ccccc2c1=O,-27.3,-0.9,61.3*,-17.3,-0.5
Cc1ccc2cc(F)c(F)c(F)c2n1,5.4,/,/,-7.5,/
Cc1ccccc1NC(=O)/C=C/c1ccc([N+](=O)[O-])s1,-34.5,0.3,-16.9,84.8*,0.8
CCOc1ccc(NC(=O)COC(=O)C2C3CC4OC(=O)C2C4C3)cc1 (configuration not stated),-8.2,-2.1,3.9,-1.4,-0.4
Cc1ccc(-n2nc3ccc(NC(=S)NC(=O)/C=C/c4ccco4)cc3n2)cc1,-26.6,7.4,-57.9,-159.6,1.8
COc1c(Br)cc([N+](=O)[O-])c(OC)c1C(=O)NC(=O)Nc1c(Cl)cccc1Cl,0.2,2.1,3.3,-18.2,/
COc1cc(SC)ccc1C(=O)Nc1ccc(Br)cn1,84.0*,1.9,50.9*,-70.8,-2.3
COc1ccc(N=Nc2ccc(CO)cc2)cc1,-27.8,0.1,26.1,-102.5,0.2
O=[N+]([O-])c1ccc(O)c(/C=N/Nc2ccccn2)c1,16.3,-2.4,46.7*,25.5,63.2*
COc1cc(C(=O)NCCc2nc3ccccc3n2C)cc(OC)c1OC,-13.0,0.3,1.6,5.6,95.3*
CC(NC(=O)C1CCN(S(=O)(=O)c2ccc(Br)s2)CC1)c1ccccc1 (configuration not stated),7.8,4.0,-4.9,-3.2,-1.3
COc1ccc(C(=O)c2coc(-c3ccccc3C(=O)O)c2C(=O)O)cc1,-16.4,1.0,-5.6,-6.4,-0.1
CCc1nc2ccccc2c(C(=O)OCC(=O)Nc2ccc(S(=O)(=O)N3CCOCC3)cc2)c1C,24.5,-1.0,-5.8,21.0,-0.2
O=C(Nc1nc(-c2ccccn2)cs1)c1ccc(Cl)s1,-59.2,2.2,72.9*,11.3,/

# Assay outcomes deposited in PubChem BioAssay by several laboratories.
